Columns and labels:
HCT-15 = experiment: Growth inhibition of human HCT15 cells; type: functional
NCI-H522 = experiment: Growth inhibition of human NCI-H522 cells; type: functional
OVCAR-8 = experiment: Growth inhibition of human OVCAR8 cells; type: functional
TK-10 = experiment: Growth inhibition of human TK10 cells; type: functional
IGROV-1 = experiment: Growth inhibition of human IGROV1 cells; type: functional
[1] = Cytotoxicity against human Hep3B cells after 48 hrs by MTT assay; type: functional, cell-based, Hep 3B2
Outline: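 Cells exposed to a range of compound concentrations for 48 h, washed once with PBS, then incubated with MTT for 2 h. Formazan dissolved in DMSO and absorbance read at 570 nm. IC50 taken as the concentration giving 50% inhibition of proliferation.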

SR = experiment: Growth inhibition of human SR cells; type: functional
SK-OV-3 = experiment: Growth inhibition of human SKOV3 cells; type: functional
OVCAR-3 = experiment: Growth inhibition of human OVCAR-3 cells; type: functional
RXF 393 = experiment: Growth inhibition of human RXF393 cells; type: functional
[2] = biological target: Tyrosine-protein kinase Yes (Homo sapiens) (UniProt P07947); experiment: Inhibition of human YES1 at 10 uM
Sequence of Tyrosine-protein kinase Yes (Homo sapiens) (P07947 2-543 limits assumed): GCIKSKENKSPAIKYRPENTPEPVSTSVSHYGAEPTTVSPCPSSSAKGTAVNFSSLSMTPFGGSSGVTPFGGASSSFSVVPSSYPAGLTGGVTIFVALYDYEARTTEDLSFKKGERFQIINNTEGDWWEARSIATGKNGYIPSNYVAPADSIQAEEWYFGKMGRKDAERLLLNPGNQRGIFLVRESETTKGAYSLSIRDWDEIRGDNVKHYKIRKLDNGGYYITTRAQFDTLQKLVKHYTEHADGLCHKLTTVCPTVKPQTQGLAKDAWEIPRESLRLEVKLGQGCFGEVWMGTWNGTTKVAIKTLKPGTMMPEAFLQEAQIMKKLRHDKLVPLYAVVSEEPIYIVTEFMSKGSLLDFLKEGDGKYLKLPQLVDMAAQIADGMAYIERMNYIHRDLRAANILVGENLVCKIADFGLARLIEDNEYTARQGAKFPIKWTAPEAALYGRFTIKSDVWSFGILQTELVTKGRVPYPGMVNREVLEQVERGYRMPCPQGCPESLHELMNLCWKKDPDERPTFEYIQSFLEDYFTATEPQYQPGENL

[3] = biological target: cGMP-specific 3',5'-cyclic phosphodiesterase (Homo sapiens) (UniProt O76074); experiment: Inhibition of human PDE5 at 10 uM
NCI-H460 = experiment: Growth inhibition of human NCI-H460 cells; type: functional
K562 = experiment: Growth inhibition of human K562 cells; type: functional
HOP-62 = experiment: Growth inhibition of human HOP62 cells; type: functional
NCI-H23 = experiment: Growth inhibition of human NCI-H23 cells; type: functional
BT-549 = experiment: Growth inhibition of human BT549 cells; type: functional
UACC-257 = experiment: Growth inhibition of human UACC257 cells; type: functional
SF-539 = experiment: Growth inhibition of human SF539 cells; type: functional
KM12 = experiment: Growth inhibition of human KM12 cells; type: functional
UACC-62 = experiment: Growth inhibition of human UACC62 cells; type: functional
HCT-116 = experiment: Growth inhibition of human HCT116 cells; type: functional
Malme-3M = experiment: Growth inhibition of human MALME-3M cells; type: functional
MDA-MB-231 = experiment: Growth inhibition of human MDA-MB-231 cells; type: functional
786-0 = experiment: Growth inhibition of human 786-0 cells; type: functional
SF-268 = experiment: Growth inhibition of human SF268 cells; type: functional
DU-145 = experiment: Growth inhibition of human DU145 cells; type: functional
[4] = read-out: pLC50 (the source's name) (converted)

COc1ccc2[nH]c(-c3cccc(F)c3)cc(=O)c2c1O
GI50 (HCT-15): 35.5 nM
CC50 (HCT-15; [4]): > 100 µM
TGI (HCT-15; read-out: pTGI (converted)): 14.8 µM
GI50 (NCI-H522): 14.4 nM
CC50 (NCI-H522; [4]): 97.7 nM
TGI (NCI-H522; read-out: pTGI (converted)): 38 nM
GI50 (OVCAR-8): 56.2 nM
CC50 (OVCAR-8; [4]): 81.3 µM
TGI (OVCAR-8; read-out: pTGI (converted)): 16.2 µM
GI50 (TK-10): 1780 nM
CC50 (TK-10; [4]): > 100 µM
TGI (TK-10; read-out: pTGI (converted)): 67.6 µM
GI50 (IGROV-1): 26.9 nM
TGI (IGROV-1; read-out: pTGI (converted)): 93.3 nM
IC50 [1]: 70 nM
GI50 (SR): 12 nM
CC50 (SR; [4]): > 100 µM
TGI (SR; read-out: pTGI (converted)): 67.6 nM
GI50 (SK-OV-3): 35.5 nM
CC50 (SK-OV-3; [4]): 37.2 µM
TGI (SK-OV-3; read-out: pTGI (converted)): 10.7 µM
GI50 (OVCAR-3): 19.1 nM
CC50 (OVCAR-3; [4]): 30.2 µM
TGI (OVCAR-3; read-out: pTGI (converted)): 40.7 nM
GI50 (RXF 393): 17.4 nM
CC50 (RXF 393; [4]): 56.2 µM
TGI (RXF 393; read-out: pTGI (converted)): 45.7 nM
inhibition [2]: 68%
inhibition [3]: 57%
GI50 (NCI-H460): 33.1 nM
CC50 (NCI-H460; [4]): 32.4 µM
TGI (NCI-H460; read-out: pTGI (converted)): 1050 nM
GI50 (K562): 24 nM
CC50 (K562; [4]): > 100 µM
TGI (K562; read-out: pTGI (converted)): 204 nM
GI50 (HOP-62): 50.1 nM
CC50 (HOP-62; [4]): 42.7 µM
TGI (HOP-62; read-out: pTGI (converted)): 14.5 µM
GI50 (NCI-H23): 34.7 nM
CC50 (NCI-H23; [4]): > 100 µM
TGI (NCI-H23; read-out: pTGI (converted)): 13.8 µM
GI50 (BT-549): 145 nM
CC50 (BT-549; [4]): > 100 µM
TGI (BT-549; read-out: pTGI (converted)): 26.9 µM
GI50 (UACC-257): 33.9 nM
CC50 (UACC-257; [4]): > 100 µM
TGI (UACC-257; read-out: pTGI): > 100 µM
GI50 (SF-539): 26.3 nM
CC50 (SF-539; [4]): 18.6 µM
TGI (SF-539; read-out: pTGI (converted)): 97.7 nM
GI50 (KM12): 27.5 nM
CC50 (KM12; [4]): 5.5 µM
TGI (KM12; read-out: pTGI (converted)): 151 nM
GI50 (UACC-62): 30.9 nM
CC50 (UACC-62; [4]): 93.3 µM
TGI (UACC-62; read-out: pTGI (converted)): 20 µM
GI50 (HCT-116): 33.1 nM
CC50 (HCT-116; [4]): 29.5 µM
TGI (HCT-116; read-out: pTGI (converted)): 1780 nM
CC50 (Malme-3M; [4]): > 100 µM
TGI (Malme-3M; read-out: pTGI (converted)): 52.5 µM
GI50 (MDA-MB-231): 61.7 nM
CC50 (MDA-MB-231; [4]): > 100 µM
TGI (MDA-MB-231; read-out: pTGI (converted)): 22.9 µM
GI50 (786-0): 50.1 nM
CC50 (786-0; [4]): 89.1 µM
TGI (786-0; read-out: pTGI (converted)): 16.2 µM
GI50 (SF-268): 61.7 nM
CC50 (SF-268; [4]): 89.1 µM
TGI (SF-268; read-out: pTGI (converted)): 15.5 µM
GI50 (DU-145): 20.9 nM
CC50 (DU-145; [4]): 33.9 µM
TGI (DU-145; read-out: pTGI (converted)): 52.5 nM

From ChEMBL document CHEMBL1275391, “Design, synthesis, and preclinical evaluation of new 5,6- (or 6,7-) disubstituted-2-(fluorophenyl)quinolin-4-one derivatives as potent antitumor agents” (J Med Chem, 2010)
